Rows were chosen to be rich in hits. Some 1.9% of all compounds tested hit in one or more screens of this group.
MC4R ag barr: MC4R agonists recruiting beta-arrestin, primary screen, cell-based, luminescence, agonist arm of biased-ligand search | U2OS MC4R beta-arrestin complementation; percent of melanotan II response, DMSO zero | activation, % at 8.9 µM | hit rate 0.98% among 360,000;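 active means activation above a per-plate cutoff, the mean activation of sample wells on that plate plus 3 SD, cut at about 8% in these data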
MC4R antag cAMP: MC4R antagonists of cAMP signaling, primary screen, cell-based, TR-FRET, antagonist arm of biased-ligand search; hit rate 0.48% among 360,000; inhibition, % at 6.5 µM; Melanocortin receptor 4 (Homo sapiens), P32245; MC4R-expressing cells, MTII-stimulated cAMP, LANCE TR-FRET;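 active means inhibition above its plate's cutoff, the mean of tested wells on that plate plus 3 SD, cut at about 29% in these data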
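System: U2OS-MC4R stable cell line; Technique: Eu-cAMP/anti-cAMP TR-FRET, emission 671 nm; Repeats: single well per compound; Also added: Melanotan II; Dosing: one concentration, 6.5 µM nominal; Schedule: 30-min compound, 1-h challenge, 1-h detection, room temperature.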
TLR4-MyD88 BLA: inhibitors of TLR4-MyD88 association in cells, primary screen, cell-based, HeLa CL3-4, BLA complementation, FRET ratio; HeLa CL3-4 TLR4/MyD88 BLA complementation; inhibition, % at 8.4 µM; hit rate 0.18% among 200,000; Toll-like receptor 4 (Homo sapiens) + Myeloid differentiation primary response protein …; in the data active means inhibition above about 25%
TLR9-MyD88 block: inhibitors of TLR9-MyD88 association in cells, primary screen, cell-based, CHO, BLA complementation, fluorescence; Toll-like receptor 9 (Homo sapiens) + Myeloid differentiation primary response protein …; CCF4 FRET ratio; inhibition, % at 4.98 µM; hit rate 0.21% among 340,000; AID 504734, 2011;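 active means inhibition above the mean over all tested compounds plus 3 SD, cut at about 21% in these data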
NTR1 agonist: agonists of human NTR1, primary screen, imaging, U2OS cells, beta-arrestin-GFP, high content; Neurotensin receptor type 1 (Homo sapiens), P30989; NTR1-U2OS beta-arrestin-GFP spot imaging, agonist mode; activation, % at 20 µM; hit rate 0.17% among 330,000; AID 493036, 2011;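 active means activation at or above 40% of the spot to cytoplasm intensity ratio, with at least 20 cells analyzed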
NOD2 RIPK2 PPI: NOD2-RIPK2 binding disruptors in cells, primary screen, fluorescence, CHO cells, BLA complementation; Receptor-interacting serine/threonine-protein kinase 2 (Homo sapiens), O43353; inhibition, % at 4.98 µM; hit rate 0.38% among 360,000; CCF4 ratio; in the data active means inhibition above about 21%
MC4R barr conf: MC4R beta-arrestin agonists, retest, confirmation, cell-based, luminescence, U2OS. shares compounds with MC4R ag barr. U2OS MC4R beta-arrestin recruitment; scaled DMSO 0%, Melanotan II 100%. activation, % at 8.9 µM. hit rate 31% among 2,400;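 active means mean activation across replicates above the hit cutoff set in the earlier primary screen, cut at about 8% in these data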
MOR DOR agonist: agonists of MOR-DOR heterodimerization, counter-screen for MC4R biased agonist project, cell-based, luminescence | AID 602194, 2012 | hit rate 5.8% among 2,400 | U2OS PathHunter beta-arrestin, beta-gal luminescence; percent of deltorphin B response, DMSO zero | shares compounds with MC4R ag barr | activation, % at 9.2 µM;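 active means mean activation across replicates exceeds the hit threshold derived in the earlier primary screen, cut at about 18% in these data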
Numbers stand for hits; 0 = inactive; - = no result given.

SMILES	MC4R ag barr	MC4R antag cAMP	TLR4-MyD88 BLA	TLR9-MyD88 block	NTR1 agonist	NOD2 RIPK2 PPI	MC4R barr conf	MOR DOR agonist
O=C(OCC(=O)c1c[nH]c2ccccc12)c1cc2ccccc2cc1O	12	0	0	0	0	0	0	0
Cc1cc(C)c2cc(C(=O)N3CCN(c4ncccc4C(F)(F)F)CC3)[nH]c2c1	12	0	-	0	0	0	0	0
O=C(CCCn1c(SCC(=O)c2ccc(Cl)cc2)nc2ccccc2c1=O)NCc1ccco1	19	0	0	0	0	0	0	29
Cc1cc(N/N=C\c2ccccc2)nc(-c2ccccc2O)n1	20.3	0	0	0	0	0	0	0
O=C(CSc1nnc(-c2ccc(Br)cc2)o1)Nc1cccc(C(=O)O)c1	0	0	-	0	0	0	-	-
O=C(/C(=N/N=C/c1ccc(O)c(O)c1)c1ccccc1)c1ccccc1	10	0	0	0	0	0	0	0
CCCCNC(=O)c1ccc2c(c1)N(C)C(=O)c1ccccc1S2	0	0	-	0	0	0	-	-
CC(=O)Nc1cc(-c2ccc(S(C)(=O)=O)cc2)cn2c(-c3ccc(F)c(Cl)c3)cnc12	20	0	-	-	-	0	17	0
COC(=O)C(C(=O)OC)C(CC(=O)c1ccc(C)cc1)c1cc(OC)c(OC)c(OC)c1 (stereo not drawn)	0	0	-	0	0	0	-	-
CC(=O)/C(=N\Nc1ccccc1Cl)Sc1cccc2cccnc12	0	0	0	0	0	0	-	-
O=C(COC(=O)c1cc(-c2ccccc2)nc2ccccc12)Nc1ccc2c(c1)OCO2	16	0	0	0	0	0	0	0
Cc1ccc(-c2csc3nc4c5ccccc5c(NCCCN(C)C)nn4c(=O)c23)cc1	13	0	0	0	0	0	33	0
C/C(CC(=O)Nc1cccc(Cl)c1Cl)=N\NC(=O)C(=O)N1CCCC1	0	0	-	0	0	0	-	-
COc1ccc(/C=N/NC(=O)c2ccc(COc3ccccc3Cl)o2)c(OC)c1C	17	0	0	0	0	0	18	0
CN(CCCCCCCCCCN(C)C(=O)Oc1cccc([N+](C)(C)C)c1)C(=O)Oc1cccc([N+](C)(C)C)c1	0	0	-	0	0	0	-	-
CCOc1cc(/C=C2/C(=N)N3OC(C)=CC3=NC2=O)ccc1OCCOc1ccccc1	14	0	0	0	0	0	9.2	0
COc1cccc(C2(c3cccc(OC)c3)CC2C(=O)Nc2cccc3ccccc23)c1 (stereo not drawn)	9.6	0	0	0	0	0	0	0
CCOCCCNC(=O)c1ccc(OC)c(OC2CCN(C(C)C)CC2)c1	0	0	-	0	0	0	-	-
Cc1ccc(Cl)c2c1=NC(=O)C=2c1[nH]c(=S)[nH]c1O	0	0	0	0	0	0	-	-
COc1ccc(OCC(O)CN2CCN(c3ccc(Cl)cc3)CC2)cc1 (stereo not drawn)	11	0	-	0	0	0	0	0
CCOc1ccc2nc(N(CCCN(C)C)C(=O)c3ccc4c(c3)CCCC4)sc2c1	0	0	-	0	0	0	-	-
COCCN(C(=O)c1ccc(C)c(S(=O)(=O)N2CCOCC2)c1)c1c(N)n(CC(C)C)c(=O)[nH]c1=O	0	0	-	0	-	0	-	-
CCN1CCN(CCCNC(=O)c2ccc(/C=C3/Oc4ccccc4N(Cc4cccc(C)c4)C3=O)cc2)CC1	0	0	-	0	0	0	-	-
O=C1NCC(COc2ccc(Cl)cc2)O1 (stereo not drawn)	0	0	0	0	0	0	-	-
